In publication PMC3032767 (Journal of cellular physiology, 2008):
Where two headings read alike, the source gives them in different places.

Columns and labels:
VEGFR1 = VEGFR1 (Homo sapiens, UniProt P17948); test: Kinase inhibition assay; format: biochemical
How it was run: (§1)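 Kinase activity was measured by commercial services. IC50 is the mean of 3 independent experiments.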

VEGFR2 = VEGFR2 (Homo sapiens, UniProt P35968); test: Kinase inhibition assay; format: biochemical
How it was run: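 Kinase inhibition was run by commercial services, with the test compound supplied as a DMSO stock. IC50 is the mean from 3 independent experiments.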

FGFR1 = FGFR1 (Homo sapiens, UniProt P11362); test: Kinase inhibition assay; format: biochemical
How it was run: as §1

FGFR2 = FGFR2 (Homo sapiens, UniProt P21802); test: Kinase inhibition assay; format: biochemical
How it was run: as §1

PDGFRβ = PDGFRβ (Homo sapiens, UniProt P09619); test: Kinase inhibition assay; format: biochemical
How it was run: as §1

Fgr = Fgr (Homo sapiens, UniProt P09769); test: Kinase inhibition assay; format: biochemical
How it was run: as §1

Fyn = Fyn (Homo sapiens, UniProt P06241); test: Kinase inhibition assay; format: biochemical
How it was run: as §1

Hck = Hck (Homo sapiens, UniProt P08631); test: Kinase inhibition assay; format: biochemical
How it was run: as §1

Lck = Lck (Homo sapiens, UniProt P06239); test: Kinase inhibition assay; format: biochemical
Lyn = Lyn (Homo sapiens, UniProt P07948); test: Kinase inhibition assay; format: biochemical
How it was run: as §1

Src = Src (Homo sapiens, UniProt P12931); test: Kinase inhibition assay; format: biochemical
Yes = Yes (Homo sapiens, UniProt P07947); test: Kinase inhibition assay; format: biochemical
How it was run: as §1

[1] = test system: human retinal microvascular EC; test: Endothelial cell proliferation assay; format: cell-based; conditions: 48 hr; 10% FBS, 50 ng/mL rhVEGF; mean ± SEM, N= 3
How it was run: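 Human retinal microvascular EC were grown 48 hr with test compound (2 nM–5 µM) or DMSO vehicle in medium containing 10% FBS, 50 µg/mL heparin and 50 ng/mL rhVEGF. Cell number was read by XTT assay.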

[2] = test system: VEGF-induced phosphorylation of extracellular signal-regulated kinase (ERK); test: Western blot of VEGF-induced signaling in microvascular EC; format: cell-based, human; conditions: 1 µM for 1 hr, then rhVEGF 50 ng/ml 10 min
How it was run: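 Endothelial cells were held overnight in serum- and growth factor-free medium before test compound exposure. After 10 min rhVEGF, cells were lysed and blotted for phosphorylated Erk1/2, with total STAT3 as loading control. Comparison groups were no-VEGF and VEGF-only cultures.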

[3] = test system: laser-induced choroidal neovascularization (CNV); test: Mouse model of laser-induced CNV; format: in vivo, C57BL/6 mice; conditions: 14 days
[4] = Ocular tissue levels after i.p. dosing in mice; format: in vivo, C57BL/6 mice; conditions: C57BL/6, mouse, ip, 5 mg/kg
How it was run: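 C57BL/6 mice (15–20 g) got 5 mg/kg test compound i.p. twice daily for 4 days, then a single dose on Day 5. Eyes were taken 5 hr later, dissected into retina and sclera/choroid eye cups, and pooled (N=2–4). Tissue was homogenized in RIPA, extracted with acetonitrile containing internal standards and quantified by LC/MS/MS against standards made in naive tissue.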

[5] = Pharmacokinetics after topical dosing in mice; format: in vivo, C57BL/6 mice; conditions: for Plasma concentration (below level of detection): mouse, topical 1% TG100801, all time points, analyte = labelled compound
[6] = Oral and intravenous administration, systemic exposure; format: in vivo; conditions: data not shown; for Oral bioavailability: oral administration
[7] = Body weight and tolerability in the mouse CNV study; format: in vivo; conditions: 14 days
[8] = Ocular safety assessment in rabbits; format: in vivo, Dutch Belted rabbits; conditions: rabbit, 1% topical four times per day for 28 days
How it was run: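 Dutch Belted rabbits (1.7–2.2 kg) had baseline gross and slit lamp exams. Each eye then received 40 µL of 1% test prodrug or vehicle topically four times daily for 28 days. Gross exams were done daily and slit lamp exams weekly. On Day 29, final exams and ERGs were done, then eyes were taken for histopathology.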

[9] = Ocular distribution of 14C-TG100801; format: in vivo, Dutch-Belted rabbit; conditions: rabbit, 30 min after single 40 µL topical 1% TG100801 containing 14C-TG100801, left eye; liquid scintillation counter
How it was run: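 A single male Dutch-Belted rabbit (2.1 kg) received 25 µCi of 14C label in the dose. The label sits on a position kept after prodrug conversion, so counts cover prodrug plus active drug. About 30 mL blood was taken 30 min post-instillation. Blood and plasma were counted directly by liquid scintillation.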

[10] = test system: retinal edema after retinal vein thrombosis; format: in vivo, Long Evans rats
How it was run: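 Long Evans rats (250–275 g) got i.v. Rose Bengal (20 mg/kg), then laser thrombosis of one vein in the right eye. Both eyes received 10 µL test prodrug (0.3–1%) or vehicle, 5 doses over 3 days. Edema Index = (right AUC − left AUC)/left AUC. Scoring was blinded, n=9–11.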

[11] = test system: retinal edema after retinal vein thrombosis; test: Rat model of retinal vein occlusion, retinal thickness by OCT; format: in vivo, Long Evans rats; conditions: topical 1% TG100801
How it was run: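 The same Rose Bengal/laser vein-occlusion protocol and 5-dose topical schedule were used, with 1% test prodrug or vehicle; naive eyes served as comparators. Under ketamine/xylazine, vertical OCT scans covered 5 mm from the optic disc edge. Thickness was calculated at 6 evenly spaced points, and retinal area was derived. Assessment was blinded, n=17–21.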

kinase = test: Anti-kinase activity of the prodrug; format: biochemical; conditions: data not shown
[12] = test system: retinal and choroidal neovascularization; conditions: topical administration to the eye; ref Takahashi et al., 2003; cited from earlier work
[13] = test system: subfoveal choroidal neovascularization (CNV) due to AMD; conditions: intraocular injections every 6 weeks; ref Gragoudas et al., 2004; cited from earlier work

Chain of Yes (P07947 whole entry, species assumed): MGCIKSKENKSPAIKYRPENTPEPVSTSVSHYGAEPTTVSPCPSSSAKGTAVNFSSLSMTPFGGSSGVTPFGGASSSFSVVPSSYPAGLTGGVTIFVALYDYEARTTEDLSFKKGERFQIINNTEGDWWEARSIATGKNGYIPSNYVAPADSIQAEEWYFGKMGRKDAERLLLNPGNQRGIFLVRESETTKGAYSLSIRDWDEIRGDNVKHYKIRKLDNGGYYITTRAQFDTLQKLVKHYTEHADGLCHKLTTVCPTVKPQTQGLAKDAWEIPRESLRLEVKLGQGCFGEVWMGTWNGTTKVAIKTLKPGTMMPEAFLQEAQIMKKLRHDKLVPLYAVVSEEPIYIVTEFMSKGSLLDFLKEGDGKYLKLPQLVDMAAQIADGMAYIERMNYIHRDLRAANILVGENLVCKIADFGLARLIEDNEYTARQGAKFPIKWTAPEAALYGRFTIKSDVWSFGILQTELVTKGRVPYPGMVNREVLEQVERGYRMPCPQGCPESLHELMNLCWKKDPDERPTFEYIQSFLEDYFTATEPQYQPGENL
Chain of Src (P12931 whole entry, species assumed): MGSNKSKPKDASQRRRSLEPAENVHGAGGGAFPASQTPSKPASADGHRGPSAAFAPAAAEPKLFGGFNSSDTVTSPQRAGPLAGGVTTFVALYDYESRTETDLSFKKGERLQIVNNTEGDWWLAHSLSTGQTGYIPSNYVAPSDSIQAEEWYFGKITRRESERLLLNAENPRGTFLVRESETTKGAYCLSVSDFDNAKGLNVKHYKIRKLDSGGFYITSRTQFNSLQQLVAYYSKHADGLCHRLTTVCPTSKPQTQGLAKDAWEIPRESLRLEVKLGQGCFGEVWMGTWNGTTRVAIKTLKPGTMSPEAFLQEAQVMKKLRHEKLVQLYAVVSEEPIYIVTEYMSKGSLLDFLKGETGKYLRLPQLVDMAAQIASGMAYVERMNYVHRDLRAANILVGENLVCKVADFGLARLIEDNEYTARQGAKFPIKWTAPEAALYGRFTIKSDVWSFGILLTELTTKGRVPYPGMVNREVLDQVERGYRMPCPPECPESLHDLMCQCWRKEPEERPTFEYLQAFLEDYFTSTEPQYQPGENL
Chain of VEGFR2 (P35968 20-1356, species assumed): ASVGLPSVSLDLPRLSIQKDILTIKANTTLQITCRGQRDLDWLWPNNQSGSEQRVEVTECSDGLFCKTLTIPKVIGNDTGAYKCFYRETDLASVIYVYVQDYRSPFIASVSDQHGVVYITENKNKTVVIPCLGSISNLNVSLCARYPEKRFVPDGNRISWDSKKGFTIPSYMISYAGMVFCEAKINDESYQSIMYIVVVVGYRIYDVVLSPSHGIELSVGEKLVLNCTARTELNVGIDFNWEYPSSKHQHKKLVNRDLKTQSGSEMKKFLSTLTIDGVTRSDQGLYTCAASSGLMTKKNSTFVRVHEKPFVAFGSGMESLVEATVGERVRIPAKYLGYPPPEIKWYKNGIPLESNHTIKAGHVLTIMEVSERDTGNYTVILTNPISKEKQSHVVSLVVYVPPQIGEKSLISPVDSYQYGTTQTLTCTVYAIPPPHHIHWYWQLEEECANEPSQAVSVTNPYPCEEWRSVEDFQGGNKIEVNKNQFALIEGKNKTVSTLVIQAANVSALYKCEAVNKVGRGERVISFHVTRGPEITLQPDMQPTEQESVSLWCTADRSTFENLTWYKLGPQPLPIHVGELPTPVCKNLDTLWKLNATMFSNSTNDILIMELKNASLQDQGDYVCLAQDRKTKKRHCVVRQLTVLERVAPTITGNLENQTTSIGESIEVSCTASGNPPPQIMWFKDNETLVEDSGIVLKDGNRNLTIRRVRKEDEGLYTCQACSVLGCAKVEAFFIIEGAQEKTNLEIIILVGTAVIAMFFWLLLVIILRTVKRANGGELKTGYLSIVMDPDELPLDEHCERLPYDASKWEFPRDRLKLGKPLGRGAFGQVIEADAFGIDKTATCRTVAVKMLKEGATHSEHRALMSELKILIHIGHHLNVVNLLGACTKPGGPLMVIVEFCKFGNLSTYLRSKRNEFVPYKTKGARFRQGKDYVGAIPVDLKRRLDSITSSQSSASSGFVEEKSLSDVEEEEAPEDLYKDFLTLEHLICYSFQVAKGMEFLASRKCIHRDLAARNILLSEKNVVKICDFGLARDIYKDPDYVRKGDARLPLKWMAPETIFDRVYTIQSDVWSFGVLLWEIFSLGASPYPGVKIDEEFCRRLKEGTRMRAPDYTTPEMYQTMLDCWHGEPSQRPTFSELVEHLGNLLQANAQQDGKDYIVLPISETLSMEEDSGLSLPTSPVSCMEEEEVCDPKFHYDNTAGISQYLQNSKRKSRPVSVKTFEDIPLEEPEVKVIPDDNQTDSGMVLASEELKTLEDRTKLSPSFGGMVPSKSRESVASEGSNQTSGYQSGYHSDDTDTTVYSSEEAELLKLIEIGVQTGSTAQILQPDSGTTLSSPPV
Chain of Fyn (P06241 whole entry, species assumed): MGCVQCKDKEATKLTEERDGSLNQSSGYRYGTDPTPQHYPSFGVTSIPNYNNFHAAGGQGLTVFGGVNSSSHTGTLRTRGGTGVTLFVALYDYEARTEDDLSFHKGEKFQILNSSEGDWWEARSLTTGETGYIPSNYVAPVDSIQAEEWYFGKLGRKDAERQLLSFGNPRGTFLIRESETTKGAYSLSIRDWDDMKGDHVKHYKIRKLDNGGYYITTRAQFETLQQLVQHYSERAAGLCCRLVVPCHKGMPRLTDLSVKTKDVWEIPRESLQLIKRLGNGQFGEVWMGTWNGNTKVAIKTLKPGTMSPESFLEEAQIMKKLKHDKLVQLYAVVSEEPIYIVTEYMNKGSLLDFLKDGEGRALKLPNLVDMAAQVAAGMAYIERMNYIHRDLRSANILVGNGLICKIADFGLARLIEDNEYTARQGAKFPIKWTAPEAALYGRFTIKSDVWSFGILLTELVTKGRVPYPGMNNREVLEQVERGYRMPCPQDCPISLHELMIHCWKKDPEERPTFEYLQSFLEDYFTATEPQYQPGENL
Chain of FGFR2 (P21802 22-821, species assumed): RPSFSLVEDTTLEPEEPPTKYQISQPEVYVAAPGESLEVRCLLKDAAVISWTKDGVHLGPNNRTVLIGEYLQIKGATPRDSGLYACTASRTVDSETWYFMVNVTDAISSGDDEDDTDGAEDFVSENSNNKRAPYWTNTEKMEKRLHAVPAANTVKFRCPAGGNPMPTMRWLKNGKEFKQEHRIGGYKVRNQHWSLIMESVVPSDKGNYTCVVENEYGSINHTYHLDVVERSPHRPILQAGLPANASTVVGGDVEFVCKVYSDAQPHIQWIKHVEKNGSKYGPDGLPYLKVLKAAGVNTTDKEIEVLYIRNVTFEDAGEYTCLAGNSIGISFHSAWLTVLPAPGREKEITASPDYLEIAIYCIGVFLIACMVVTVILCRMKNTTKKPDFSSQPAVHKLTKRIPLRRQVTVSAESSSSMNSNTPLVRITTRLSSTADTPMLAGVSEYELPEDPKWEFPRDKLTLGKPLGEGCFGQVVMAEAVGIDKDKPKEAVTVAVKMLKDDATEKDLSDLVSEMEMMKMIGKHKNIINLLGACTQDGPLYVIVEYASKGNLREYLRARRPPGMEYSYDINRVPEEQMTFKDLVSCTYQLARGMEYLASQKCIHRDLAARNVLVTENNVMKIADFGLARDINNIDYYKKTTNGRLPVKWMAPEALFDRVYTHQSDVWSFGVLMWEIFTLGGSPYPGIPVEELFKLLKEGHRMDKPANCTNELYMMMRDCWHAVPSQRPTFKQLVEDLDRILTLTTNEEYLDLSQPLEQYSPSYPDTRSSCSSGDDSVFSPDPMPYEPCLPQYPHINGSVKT
Chain of Lck (P06239 whole entry, species assumed): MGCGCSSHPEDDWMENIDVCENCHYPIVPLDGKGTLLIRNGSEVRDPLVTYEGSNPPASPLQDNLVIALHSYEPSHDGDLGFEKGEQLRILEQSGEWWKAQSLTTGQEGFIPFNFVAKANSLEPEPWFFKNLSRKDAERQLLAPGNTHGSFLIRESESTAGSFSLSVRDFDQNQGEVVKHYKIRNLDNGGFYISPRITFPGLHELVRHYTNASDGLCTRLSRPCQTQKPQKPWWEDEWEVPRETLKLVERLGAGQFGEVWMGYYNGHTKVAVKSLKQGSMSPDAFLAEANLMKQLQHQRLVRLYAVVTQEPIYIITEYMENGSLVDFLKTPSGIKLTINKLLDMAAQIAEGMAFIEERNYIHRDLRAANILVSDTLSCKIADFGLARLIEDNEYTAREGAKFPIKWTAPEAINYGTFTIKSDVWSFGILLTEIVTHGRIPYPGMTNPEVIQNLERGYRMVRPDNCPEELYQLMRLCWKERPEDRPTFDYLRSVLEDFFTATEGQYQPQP
Chain of Fgr (P09769 whole entry, species assumed): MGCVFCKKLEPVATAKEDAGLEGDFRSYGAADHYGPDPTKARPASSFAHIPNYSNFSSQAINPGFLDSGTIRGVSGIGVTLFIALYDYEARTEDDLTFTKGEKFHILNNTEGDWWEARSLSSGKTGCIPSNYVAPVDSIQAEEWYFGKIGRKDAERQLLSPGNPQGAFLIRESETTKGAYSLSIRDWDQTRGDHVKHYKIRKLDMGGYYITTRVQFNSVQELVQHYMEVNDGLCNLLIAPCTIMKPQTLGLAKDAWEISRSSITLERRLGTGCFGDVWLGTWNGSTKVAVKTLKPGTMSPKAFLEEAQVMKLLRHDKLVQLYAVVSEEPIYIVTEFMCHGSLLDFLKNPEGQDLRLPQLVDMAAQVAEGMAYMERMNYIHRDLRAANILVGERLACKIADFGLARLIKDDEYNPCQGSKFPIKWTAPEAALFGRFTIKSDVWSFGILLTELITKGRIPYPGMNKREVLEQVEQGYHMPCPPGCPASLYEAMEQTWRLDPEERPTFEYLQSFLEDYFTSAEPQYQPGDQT

Cc1cc(-c2cc(O)ccc2Cl)cc2nnc(Nc3ccc(OCCN4CCCC4)cc3)nc12 [TG100572, 4-chloro-3-(5-methyl-3-{[4-(2-pyrrolidin-1-ylethoxy)phenyl]amino}-1,2,4-benzotriazin-7-yl)phenol]
IC50 (VEGFR1): 2 nM | IC50 (VEGFR2): 7 nM | IC50 (FGFR1): 2 nM | IC50 (FGFR2): 16 nM | IC50 (PDGFRβ): 13 nM | IC50 (Fgr): 5 nM | IC50 (Fyn): 0.5 nM | IC50 (Hck): 6 nM | IC50 (Lck): 0.1 nM | IC50 (Lyn): 0.4 nM | IC50 (Src): 1 nM | IC50 (Yes): 0.2 nM | ED50, inhibition of vascular endothelial cell proliferation [1]: 610 ± 71 nM | VEGF-induced phosphorylation of ERK [2]: blocked VEGF-induced phosphorylation of extracellular signal-regulated kinase (ERK) | Reduction of CNV area compared to vehicle ([3]; TG100572 5 mg/kg i.p. daily, P< 0.001): 40% | concentration at 5 h ([4]; choroid/sclera): 9 µM | concentration at 5 h ([4]; retina): 0.818 µM | AUC(0-t) ([5]; C57BL/6, mouse, posterior eyecup (sclera/choroid/retina), topical or ocular, 1 %): 6.8 µM·h | Tmax ([5]; C57BL/6, mouse, sclera/choroid, topical or ocular, 1 %): 1 h | Plasma concentration (below level of detection) [5]: < 2 nM | Clearance after intravenous administration [6]: rapidly cleared | Oral bioavailability [6]: oral administration does not result in detectable levels in the circulation | Body weight loss over the study ([7]; TG100572 5 mg/kg i.p. daily, vehicle gained 1%, P= 0.006): 11%

Cc1cc(-c2cc(OC(=O)c3ccccc3)ccc2Cl)cc2nnc(Nc3ccc(OCCN4CCCC4)cc3)nc12 [TG100801, 4-chloro-3-(5-methyl-3-{[4-(2-pyrrolidin-1-ylethoxy)phenyl]amino}-1,2,4-benzotriazin-7-yl)phenyl benzoate]
Reduction of CNV area relative to vehicle ([3]; topical 1% TG100801 twice a day, P= 0.036): 58% | Plasma concentration (below level of detection) [5]: < 2 nM | Daily gross exams and weekly slit lamp exams [8]: did not detect ocular changes beyond baseline responses | Electroretinograms (ERG) pre- and post-study [8]: no meaningful changes | Ocular histopathology at study end [8]: normal ocular histology | Ocular tolerability, overall judgement [8]: well-tolerated | Body weight during the study ([8]; data not shown): did not lose weight | Radioactivity in plasma samples [9]: absence of detectable radioactivity | Reduction in edema (Edema Index, fluorescein leakage) vs vehicle ([10]; topical 0.3% TG100801, 5 applications over 3 days, P= 0.002): 47% | Reduction in edema (Edema Index, fluorescein leakage) vs vehicle ([10]; topical 1% TG100801, 5 applications over 3 days, P = 0.039): 32% | Average retinal area in the region encompassed by the OCT scans ([11]; thrombosed eyes, naive 203 ± 2, vehicle 327 ± 23): 257 ± 13 µm^2 | Reduction of retinal thickness vs vehicle at points along 5 mm OCT scans ([11]; 5 out of 6 points, P< 0.05): 15–26% | Reduction of average retinal area vs vehicle-treated group ([11]; P= 0.013): 21% | Anti-kinase activity (kinase): does not display meaningful anti-kinase activity | Clearance after intravenous administration [6]: rapidly cleared | Oral bioavailability [6]: oral administration does not result in detectable levels in the circulation | Ocular tolerability by slit lamp examination ([7]; mouse, topical 0.6% and 1% twice a day): well tolerated with no signs of irritation, inflammation, or other ocular toxicity

NC(=O)Cc1cccc(C(=O)c2ccccc2)c1N [nepafenac]
Effect on retinal and choroidal neovascularization [12]: inhibits retinal and choroidal neovascularization

pegaptanib
Severe vision loss over 1 year [13]: reduction in severe vision loss
